Source: ChEMBL document CHEMBL2311333, “Synthesis and antimycobacterial evaluation of pyrazinamide derivatives with benzylamino substitution” (Bioorg Med Chem Lett, 2013)
pIC50: −log10 of the molar value.

Experiments:
[1] = Lipophilicity, log K of the compound in methanol-water mixture by HPLC analysis; assay type: physicochemical
HepG2 = test: Cytotoxicity against human HepG2 cells; assay type: cell-based
[2] = Selectivity index, ratio of IC50 for human HepG2 cells to MIC for Mycobacterium tuberculosis H37Rv CNCTC My 331/88; assay type: functional
Summary of the method: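 Cytotoxicity was measured as the decrease in viability of human liver Hep G2 cells, read colorimetrically by tetrazolium salt reduction over a dilution series. IC50 was taken from this readout, and SI was calculated as the Hep G2 IC50 divided by the M. tuberculosis H37Rv MIC from the microdilution panel assay.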

Mycobacterium avium [3] = test: Antimycobacterial activity against Mycobacterium avium CNCTC My 152/73 after 10 to 14 days by microdilution panel method; assay type: functional
Summary of the method: (§1)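 Whole-cell microdilution panel assay on strains from the Czech National Collection of Type Cultures (M. tuberculosis H37Rv My 331/88, M. avium ssp. avium Chester My 80/72, M. avium My 152/73). MIC (μg/mL) was read visually as the lowest concentration of compound that inhibited mycobacterial growth.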

Mycobacterium avium [4] = test: Antimycobacterial activity against Mycobacterium avium CNCTC My 80/72 after 10 to 14 days by microdilution panel method; assay type: functional; summary of the method: as §1
Mycobacterium kansasii = test: Antimycobacterial activity against Mycobacterium kansasii CNCTC My 235/80 after 10 to 14 days by microdilution panel method; assay type: functional
Summary of the method: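 Microdilution panel method. Strain obtained from Czech National Collection of Type Cultures (CNCTC My 235/80). MIC in μg/mL read visually as the lowest compound concentration that inhibited mycobacterial growth.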

[5] = tested on: Mycobacterium tuberculosis; test: Antimycobacterial activity against Mycobacterium tuberculosis H37Rv CNCTC My 331/88 after 10 to 14 days by microdilution panel method; assay type: functional; summary of the method: as §1
[6] = tested on: Mycobacterium tuberculosis; test: Ratio of pyrazinamide MIC to compound MIC for Mycobacterium tuberculosis H37Rv CNCTC My 331/88; assay type: functional

SMILES	log K [1]	pIC50 (HepG2)	Selectivity Index [2]	MIC (Mycobacterium avium [3])	MIC (Mycobacterium avium [4])	MIC (Mycobacterium kansasii)	MIC [5]	Ratio [6]
COc1ccc(CNc2nc(C#N)cnc2C#N)cc1	0.3259	4.02	0.5	> 100 µg/mL	> 100 µg/mL	99 µM	188 µM	–
N#Cc1cnc(C(N)=O)c(NCc2ccccc2)n1	0.326	–	–	> 100 µg/mL	> 100 µg/mL	> 100 µg/mL	> 100 µg/mL	–
Cc1ccc(CNc2nc(C#N)cnc2C(N)=O)cc1	0.5533	4.26	1.2	> 100 µg/mL	> 100 µg/mL	> 100 µg/mL	47 µM	–
COc1ccc(CNc2nc(C#N)cnc2C(N)=O)cc1	0.3074	–	–	> 100 µg/mL	> 100 µg/mL	> 100 µg/mL	> 100 µg/mL	–
N#Cc1cnc(C(N)=O)c(NCc2ccc(N)cc2)n1	-0.2005	< 3.00	>21.3	> 100 µg/mL	> 100 µg/mL	> 100 µg/mL	47 µM	–
N#Cc1cnc(C(N)=O)c(NCc2cccc(Cl)c2)n1	0.5141	–	–	> 100 µg/mL	> 100 µg/mL	> 100 µg/mL	> 100 µg/mL	–
N#Cc1cnc(C(N)=O)c(NCc2ccc(Cl)cc2)n1	0.5421	–	–	> 100 µg/mL	> 100 µg/mL	> 100 µg/mL	> 100 µg/mL	–
N#Cc1cnc(C(N)=O)c(NCc2ccc(Cl)c(Cl)c2)n1	0.7353	–	–	> 100 µg/mL	> 100 µg/mL	> 100 µg/mL	> 100 µg/mL	–
N#Cc1cnc(C(N)=O)c(NCc2cccc([N+](=O)[O-])c2)n1	0.1331	3.34	5.4	> 100 µg/mL	> 100 µg/mL	> 100 µg/mL	84 µM	–
N#Cc1cnc(C(N)=O)c(NCc2cccc(C(F)(F)F)c2)n1	0.5104	4.56	0.4	> 100 µg/mL	> 100 µg/mL	> 100 µg/mL	78 µM	–
N#Cc1cnc(C#N)c(NCc2ccccc2)n1	0.335	4.22	1.1	53 µM	106 µM	106 µM	53 µM	–
Cc1ccc(CNc2nc(C#N)cnc2C#N)cc1	0.5598	4.15	2.8	> 100 µg/mL	> 100 µg/mL	> 100 µg/mL	25 µM	2
N#Cc1cnc(C#N)c(NCc2ccc(N)cc2)n1	-0.1621	3.26	5.5	> 100 µg/mL	> 100 µg/mL	> 100 µg/mL	100 µM	–
N#Cc1cnc(C#N)c(NCc2cccc(Cl)c2)n1	0.5456	4.40	0.9	> 100 µg/mL	> 100 µg/mL	46 µM	46 µM	–
N#Cc1cnc(C#N)c(NCc2ccc(Cl)cc2)n1	0.5735	4.45	0.4	> 100 µg/mL	> 100 µg/mL	46 µM	93 µM	–
N#Cc1cnc(C#N)c(NCc2ccc(Cl)c(Cl)c2)n1	0.783	–	–	> 100 µg/mL	> 100 µg/mL	> 100 µg/mL	> 100 µg/mL	–
N#Cc1cnc(C#N)c(NCc2cccc([N+](=O)[O-])c2)n1	0.2049	–	–	> 100 µg/mL	> 100 µg/mL	> 100 µg/mL	> 100 µg/mL	–
N#Cc1cnc(C#N)c(NCc2cccc(C(F)(F)F)c2)n1	0.5615	–	–	> 100 µg/mL	> 100 µg/mL	> 100 µg/mL	> 100 µg/mL	–
Cc1ccccc1CNc1nc(C#N)cnc1C#N	0.5043	–	–	> 100 µg/mL	> 100 µg/mL	> 100 µg/mL	> 100 µg/mL	–
NNC(=O)c1ccncc1 [ISONIAZID]	–	–	–	23 µM	46 µM	91 µM	11 µM	–
NC(=O)c1cnccn1 [PYRAZINAMIDE]	–	–	775	> 100 µg/mL	> 100 µg/mL	> 100 µg/mL	51 µM	–
